Laboratory results from ChEMBL document CHEMBL1129974, “Discovery of HIV-1 integrase inhibitors by pharmacophore searching” (J Med Chem, 1997).

Assays:
[1] = target: Human immunodeficiency virus type 1 integrase (Human immunodeficiency virus 1) (UniProt Q7ZJM1); assay: Percentage inhibition was obtained by performing in vitro assay on purified recombinant integrase by 3''-processing method at 100 micro g/mL (experiment 1)
Method in brief: (§1)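 Single concentration of 100 µg/mL tested. Recombinant HIV-1 integrase (200 nM final) preincubated with compound for 30 min at 30 °C in Mn2+/DMSO buffer, then reacted for 60 min with 20 nM 5′-32P-labeled 21-mer LTR duplex. Gel and phosphorimager quantitation of 19-mer 3′-processing and strand transfer products. %I = 100×[1−(D−C)/(N−C)], relative to DNA-alone and DNA+integrase controls.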

[2] = target: Human immunodeficiency virus type 1 integrase (Human immunodeficiency virus 1) (UniProt Q7ZJM1); assay: Percentage inhibition was obtained by performing in vitro assay on purified recombinant integrase by 3''-processing method at 100 micro g/mL (experiment 2); method in brief: as §1
[3] = target: Human immunodeficiency virus type 1 integrase (Human immunodeficiency virus 1) (UniProt Q7ZJM1); assay: Percentage inhibition was obtained by performing in vitro assay on purified recombinant integrase by strand transfer method at 100 micro g/mL (experiment 1); method in brief: as §1
[4] = target: Human immunodeficiency virus type 1 integrase (Human immunodeficiency virus 1) (UniProt Q7ZJM1); assay: Percentage inhibition was obtained by performing in vitro assay on purified recombinant integrase by strand transfer method at 100 micro g/mL (experiment 2); method in brief: as §1
[5] = target: T1, Human immunodeficiency virus type 1 integrase (Human immunodeficiency virus 1, UniProt Q7ZJM1); assay: Inhibitory concentration against purified recombinant integrase by 3'-processing in vitro assay
T1 sequence (Q7ZJM1 whole entry): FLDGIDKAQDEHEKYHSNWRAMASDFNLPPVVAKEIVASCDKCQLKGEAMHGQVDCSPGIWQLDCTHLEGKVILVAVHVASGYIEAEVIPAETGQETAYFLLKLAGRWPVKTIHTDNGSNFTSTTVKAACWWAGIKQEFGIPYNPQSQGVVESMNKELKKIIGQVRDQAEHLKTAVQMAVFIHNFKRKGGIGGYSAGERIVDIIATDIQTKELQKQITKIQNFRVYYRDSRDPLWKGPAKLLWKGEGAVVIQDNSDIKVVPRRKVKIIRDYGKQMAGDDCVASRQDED

[6] = target: T1, Human immunodeficiency virus type 1 integrase; assay: Inhibitory concentration against purified recombinant integrase by strand transfer in vitro assay
[7] = target: T1, Human immunodeficiency virus type 1 integrase; assay: Inhibitory concentration against purified recombinant integrase by strand transfer in vitro assay (experiment 1)
Method in brief: (§2)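 Recombinant wild-type HIV-1 integrase, final 200 nM, preincubated with inhibitor for 30 min at 30 °C. Buffer: 50 mM NaCl, HEPES/MOPS, 7.5 mM MnCl2 when specified, 10% DMSO, 10% glycerol, BSA, 2-mercaptoethanol. Then 20 nM 5′-32P-labeled 21-mer U5 LTR duplex (AE117/AE118) added for 60 min. Products separated on denaturing 20% urea gel and quantified by phosphorimager. 3′-processing (19-mer) and strand transfer products read in one reaction. IC50 read from plot of concentration vs percent inhibition, several concentrations.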

[8] = target: T1, Human immunodeficiency virus type 1 integrase; assay: Inhibitory concentration against purified recombinant integrase by strand transfer in vitro assay (experiment 2); method in brief: as §2
[9] = target: T1, Human immunodeficiency virus type 1 integrase; assay: Inhibitory concentration against purified recombinant integrase by 3'-processing in 3D search (experiment 1); method in brief: as §2
[10] = target: T1, Human immunodeficiency virus type 1 integrase; assay: Inhibitory concentration against purified recombinant integrase by 3'-processing in 3D search (experiment 2); method in brief: as §2
[11] = target: T1, Human immunodeficiency virus type 1 integrase; assay: Inhibitory concentration against purified recombinant integrase by 3'-processing in vitro assay (experiment 2); method in brief: as §2
[12] = target: T1, Human immunodeficiency virus type 1 integrase; assay: Inhibitory concentration against purified recombinant integrase by strand transfer 3D search (experiment 1); method in brief: as §2
[13] = target: T1, Human immunodeficiency virus type 1 integrase; assay: Inhibitory concentration against purified recombinant integrase by strand transfer 3D search (experiment 2); method in brief: as §2
[14] = target: T1, Human immunodeficiency virus type 1 integrase; assay: Inhibitory concentration against purified recombinant integrase by 3'-processing in vitro assay (experiment 1); method in brief: as §2
[15] = target: T1, Human immunodeficiency virus type 1 integrase; assay: Inhibitory concentration against purified recombinant integrase by 3'-processing in 3D search
[16] = target: T1, Human immunodeficiency virus type 1 integrase; assay: Inhibitory concentration against purified recombinant integrase by strand transfer 3D search

Chain of Human immunodeficiency virus type 1 integrase (Human immunodeficiency virus 1) (Q7ZJM1 as listed by the source): as the sequence (Q7ZJM1 whole entry) above

SMILES	inhibition [1] [%]	inhibition [2] [%]	inhibition [3] [%]	inhibition [4] [%]	other results
O=C(N/N=C/c1ccccc1O)C(O)c1ccccc1 (stereo unspecified)	37	45.8	77.9	70.2	–
CCCCCCCCCCCCCCCCCCCN1CN(CO)CN(CO)C1=O	20.8	43.2	54.4	69.7	–
O=C1Oc2ccccc2C(O)C1C(c1ccccc1)C1C(=O)Oc2ccccc2C1O (stereo unspecified)	–	–	–	–	IC50 [5]: 43.4 µM; IC50 [6]: 38.8 µM
O=C(NN(CCO)CCO)c1ccccc1	25	43.9	52.4	69.9	–
CCC/C=C/C=C/[C@@H]1C[C@@H](O)[C@@H](O)C(=O)[C@H]1CO	–	–	–	–	IC50 [7]: 268 µM; IC50 [8]: 135 µM; IC50 [9]: 350 µM; IC50 [10]: 291 µM; IC50 [11]: 289 µM; IC50 [12]: 267 µM; IC50 [13]: 134 µM; IC50 [14]: 350 µM
O=C(NCO)c1ccccc1O	25.8	10.2	61.5	55.2	–
COc1cc2oc(-c3ccc(O)cc3)cc(=O)c2c(O)c1C1OC(CO)C(O)C(O)C1O (stereo unspecified)	62.7	43.4	92.2	66.8	IC50 [7]: 134 µM; IC50 [8]: 143 µM; IC50 [9]: 224 µM; IC50 [10]: 291 µM; IC50 [11]: 291 µM; IC50 [12]: 134 µM; IC50 [13]: 143 µM; IC50 [14]: 224 µM
O=c1ccc2cc(O[C@@H]3O[C@H](CO)[C@@H](O)[C@H](O)[C@H]3O)c(O)cc2o1	40.8	29.6	67.7	34.2	–
CCN(CC)CCCC(C)Nc1ccnc2ccc(Cl)nc12 (stereo unspecified)	43.7	30.6	87.4	56.6	–
O=C(NCCO)c1cc(Cl)ccc1O	0.4	2.2	0	13.4	–
O=C(CC(O)(c1ccccc1)c1ccc(Cl)cc1)NC(=O)c1ccccc1O (stereo unspecified)	–	–	–	–	IC50 [7]: 101 µM; IC50 [8]: 142 µM; IC50 [9]: 182 µM; IC50 [10]: 237 µM; IC50 [11]: 238 µM; IC50 [12]: 101 µM; IC50 [13]: 141 µM; IC50 [14]: 182 µM
O=C(NNC(=O)c1ccccc1O)c1ccccc1O.O=C(NNCC(O)COc1ccccc1)c1ccccc1O (stereo unspecified)	–	–	–	–	IC50 [15]: 1.04 µM; IC50 [5]: 2 µM; IC50 [16]: 0.801 µM; IC50 [6]: 1.5 µM
O=C(O)CNC(=O)c1ccccc1O	28.9	33.3	25	33.3	–
